Test results taken from PubChem BioAssay.
Inconclusive results are not listed. Activity calls are given as the source filed them.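 How the source made its calls, unless noted: active means RAM network inhibition above 8.4% in each of two replicates, 3 SD over the compound average; inconclusive means above 8.4% inhibition in only one replicate; inactive means 8.4% inhibition or less in each replicate.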

Assays:
[1] = OD615 S. cerevisiae growth inhibition, permissive medium, pilot counter-assay, permissive growth control for S. cerevisiae lifespan shortening project (AID 705;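 active means growth inhibition above 25% in both replicates, a cutoff set 3 SD above the mean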); details: OD615, 24 h, at 10 µM, active compounds read high
In short: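 System: Engineered DeaD yeast | Buffer or medium: SC raffinose/galactose permissive medium | Doses: 10 µM single dose, 0.25% DMSO | Times: 24 h exposure, 30 °C | Measured by: OD615 turbidity read | Read-out: Yeast growth inhibition indicated by reduced 24 h OD615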

[2] = Restrictive medium S. cerevisiae growth inhibition, OD615, pilot screen of yeast lifespan reduction project, restrictive growth control (AID 706;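 active means growth inhibition above a set limit, 3 SD over mean compound inhibition, in both replicates, cut at about 43% in these data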;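 further: modified DeaD lifespan yeast strain shifted to restrictive glucose medium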); details: OD615, 48 h, at 10 µM, active compounds read high
In short: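 Assay system: engineered S. cerevisiae DeaD strain; Buffer or medium: CSMM-D glucose medium; Dosing: 10 µM compound, 0.25% DMSO; Times: cell pre-growth 4 h, compound exposure 48 h, 30 °C; Detection: absorbance (optical density) measured at 615 nm.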

[3] = viability gain of MRP-1-high H69AR cells under doxorubicin, pilot screen, MRP-1 activator project, CellTiter-Glo, duplicate (AID 807;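 active means viability increase at or above a cutoff of the median across tested compounds plus 3 SD, cut at about 8.5% in these data, passing the limit was not always enough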;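 further: compound pretreatment 18-22 h then 72 h combined with doxorubicin; 0% = doxorubicin alone and 100% = vehicle without doxorubicin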); details: H69AR viability with doxorubicin, CellTiter-Glo luminescence; at 10 µM; active compounds read high
[4] = growth suppression of beta-catenin knockout HCT116, pilot screen, human colon tumor cells (AID 823;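 active means cell viability at or below a set limit in both duplicate runs, the limit being the all-compound median minus 4 SD, cut at about 23% in these data, passing the limit was not always enough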;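 further: 0% = wells killed by 20 µM Hyamine and 100% = untreated DMSO cell wells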); details: CellTiter-Glo, 60 h, at 10 µM, active compounds read low
[5] = growth suppression of PTEN-deleted HCT116, pilot screen, cell-based, HCT116 clonal line, CellTiter-Glo (AID 824;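 active means viability at or below 27.92% in each of two runs, the all-compound median minus 4 SD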;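 further: 0% = 20 µM Hyamine control and 100% = vehicle cell control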); details: 60 h, at 10 µM, active compounds read low
[6] = inhibitors of the yeast RAM network, pilot screen, dse1pr::URA3 reporter, 5-FOA selection (AID 869;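 active means inhibition over a set limit, the all-compound mean plus 3 SD, in both replicate runs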;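 further: 0% = DMSO wells with no growth and 100% = 10 µM 1-NA-PP1 with full growth; RAM network block rescues cells from 5-FOA so hits raise OD615 growth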); details: S. cerevisiae dse1pr::URA3 5-FOA growth, OD615, 2 d; at 10 µM; active compounds read high; strain carries analog-sensitive mutant Cbk1 kinase
[7] = RAM signaling pathway blockade in yeast – S. cerevisiae, Pdr1DBD-CYC8 efflux-inhibited sensitized strain, primary screen (AID 1298);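 further: 0% = DMSO untreated cells without growth and 100% = 10 µM 1-NA-PP1 full growth; higher means more yeast growth rescued from 5-FOA killing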; details: S. cerevisiae cbk1-as DSE1-URA3 strain, 5-FOA growth OD615, 2 d; at 50 µM; active compounds read high

OCCOCCNc1ncnc2nc[nH]c12
inactive: growth inhibition [1] -8.26% | growth inhibition [2] -0.86% | viability increase [3] -0.43% | viability [4] 106% | viability [5] 101% | inhibition [6] 1.8% | RAM network inhibition [7] -0.28%

CC(C)COC(=O)c1cc(=O)[nH]c2ccccc12
inactive: growth inhibition [1] -4.92% | growth inhibition [2] -14.4% | viability increase [3] -2.47% | viability [4] 87.4% | viability [5] 84.1% | inhibition [6] 0.855% | RAM network inhibition [7] 0.1%

O=C(CCS(=O)(=O)c1cccs1)N1CCCC1
inactive: growth inhibition [1] -1.4% | growth inhibition [2] -7.61% | viability increase [3] -1.26% | viability [4] 94% | viability [5] 96.2% | inhibition [6] 2.58% | RAM network inhibition [7] 1.19%

Cn1cccc1Cc1nnc(SCC(=O)NCc2ccccc2Cl)n1-c1ccc(F)cc1
inactive: growth inhibition [1] -7.31% | growth inhibition [2] 9.87% | viability increase [3] -5% | viability [4] 87% | viability [5] 86.5% | inhibition [6] 1.92% | RAM network inhibition [7] 8.74%

Cc1cccc(-n2ncc3c(N(C)C4CCCCC4)ncnc32)c1
inactive: growth inhibition [1] 4.55% | growth inhibition [2] 23% | viability increase [3] 2.07% | viability [4] 84.7% | viability [5] 85.8% | inhibition [6] -1.19% | RAM network inhibition [7] 3.02%

CC(=O)c1ccc(C(=O)Nc2ccc(N3CCOCC3)cc2)cc1
inactive: growth inhibition [1] -0.45% | growth inhibition [2] 2.98% | viability increase [3] 3.45% | viability [4] 98.5% | viability [5] 99.6% | inhibition [6] 0.45% | RAM network inhibition [7] 2.61%

COc1cc(OC)nc(NC(=O)C(C)C)n1
inactive: growth inhibition [1] -1.12% | growth inhibition [2] 6.71% | viability increase [3] -0.57% | viability [4] 104% | viability [5] 97.3% | inhibition [6] 1.01% | RAM network inhibition [7] 4.06%

Nc1cc(C(F)(F)F)ccc1C(=O)O
inactive: growth inhibition [1] 9.88% | growth inhibition [2] 9.9% | viability increase [3] -1.66% | viability [4] 97.3% | viability [5] 95.3% | inhibition [6] 0.43% | RAM network inhibition [7] 0.63%

O=C(O)CCc1ccc(-c2cccs2)n1NC(=O)c1ccc(Cl)cc1
inactive: growth inhibition [1] -6.03% | growth inhibition [2] -14.6% | viability increase [3] -3.75% | viability [4] 98% | viability [5] 93.9% | inhibition [6] 0.29% | RAM network inhibition [7] -0.58%

Cc1sc2nc(SCC(=O)N(CCO)CCO)n(C3CCCCC3)c(=O)c2c1C
inactive: growth inhibition [1] -10.3% | growth inhibition [2] 0.44% | viability increase [3] -2.54% | viability [4] 99% | viability [5] 104% | inhibition [6] 2.33% | RAM network inhibition [7] 10.7%

O=C(CN1CCN(C2CCCCC2)CC1)c1ccc2cc[nH]c2c1
inactive: growth inhibition [1] 5.4% | growth inhibition [2] 2.7% | viability increase [3] -3.56% | viability [4] 94% | viability [5] 85.7% | inhibition [6] 1.9% | RAM network inhibition [7] -1.26%

CCN(CC)S(=O)(=O)c1ccc(-c2nnc3sc4cccc(C)c4n23)cc1
inactive: growth inhibition [1] -22.7% | growth inhibition [2] -11.5% | viability increase [3] -2.97% | viability [4] 73.4% | viability [5] 72.9% | inhibition [6] 2% | RAM network inhibition [7] 3.69%

Cn1c2ccc(CC(=O)O)cc2c2cc(CC(=O)O)ccc21
inactive: growth inhibition [1] 1.85% | growth inhibition [2] -12.4% | viability increase [3] -3.54% | viability [4] 96.8% | viability [5] 89.7% | inhibition [6] 1.1% | RAM network inhibition [7] 0.98%

O=S(=O)(NCC(c1cccnc1)N1CCN(Cc2ccccc2)CC1)c1ccccc1 (stereo not given)
inactive: growth inhibition [1] -10% | growth inhibition [2] -15.8% | viability increase [3] -2.02% | viability [4] 101% | viability [5] 92.8% | inhibition [6] 1.57% | RAM network inhibition [7] 0.96%

COC(=O)CCSCC(=O)Nc1nnc(C)s1
inactive: growth inhibition [1] 3.46% | growth inhibition [2] -7.57% | viability increase [3] -0.31% | viability [4] 108% | viability [5] 93.1% | inhibition [6] 3.05% | RAM network inhibition [7] 0.66%
